# Shown are actives, neighbours in structure and some others; about 3.5% of the full set was active somewhere.
# RGS4 block: RGS4 inhibitors, primary screen, cell-based, HEK293 M3R inducible RGS4, calcium flux. Regulator of G-protein signaling 4 (Homo sapiens), P49798. Fluo-4 calcium flux; active compounds read high; triggered by carbachol at its EC20. B-score at 10 µM. 310,000 tested, 0.45% active;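 active = B-score, a plate-corrected calcium signal, over three deviations above library mean, with baseline fluorescence within five deviations of library mean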;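 also: RGS4 expression induced by doxycycline in cells with stable M3 receptor; B-score is computed from the integrated fluorescence ratio over baseline after carbachol; higher B-score means a larger calcium signal and so more RGS4 inhibition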
# MrgX1 antag: antagonists of human MrgX1 receptor, primary screen, HEK293 cells, Fluo-4 calcium flux. Mas-related G-protein coupled receptor member X1 (Homo sapiens), Q96LB2. BAM8-22 antagonism; active compounds read low. B-score at 10 µM. 310,000 tested, 1.3% active. AID 588676, 2011;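 active = calcium-response B-score plate-corrected more than 3 library SD below zero, starting fluorescence within 5 deviations, no agonist response on first addition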;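 also: peak minus trough fluorescence over baseline after final BAM8-22 challenge near maximal dose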
# Target sequence (Q96LB2 whole entry, looked up): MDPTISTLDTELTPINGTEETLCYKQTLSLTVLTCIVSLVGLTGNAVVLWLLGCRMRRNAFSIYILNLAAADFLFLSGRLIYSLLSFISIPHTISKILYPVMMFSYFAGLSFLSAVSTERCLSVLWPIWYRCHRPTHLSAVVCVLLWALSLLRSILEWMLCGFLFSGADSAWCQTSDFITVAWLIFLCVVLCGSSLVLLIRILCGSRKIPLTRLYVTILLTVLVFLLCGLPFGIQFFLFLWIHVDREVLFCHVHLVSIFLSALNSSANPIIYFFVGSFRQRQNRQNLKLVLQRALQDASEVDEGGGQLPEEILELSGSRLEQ
# MrgX1 PAM: positive allosteric modulators of MrgX1, primary screen, HEK293 cells, Fluo-4 calcium flux; 310,000 tested, 0.63% active; AID 588675, 2011; FDSS; active compounds read high; Mas-related G-protein coupled receptor member X1 (Homo sapiens), Q96LB2; B-score at 10 µM;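 active = plate-corrected calcium response at least 3 library SD above typical, normal starting fluorescence, not activating the receptor alone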;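 also: compound read alongside a low EC10 to EC30 dose of BAM8-22 agonist; peak minus trough fluorescence over baseline measured at the second addition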
# RGS4 pot: RGS4 potentiators or activators, primary screen, cell-based, HEK293 M3R inducible RGS4, calcium flux; B-score at 10 µM; carbachol calcium flux Fluo4; active compounds read low; 310,000 tested, 0.92% active;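 active = B-score of the integrated calcium signal more than 4 SD below the library mean, with starting fluorescence not abnormally high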;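 also: negative B-score means reduced calcium response which marks RGS4 activation or potentiation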
#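 Detection: kinetic calcium fluorescence imaging with Fluo4-AM dye, 2 µM / Material: HEK293 cells with stable M3R and inducible RGS4 / Schedule: recording 10 s baseline at 1 Hz, 100 s post-agonist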
# MrgX1 ag: agonists of human MrgX1 receptor, primary screen, HEK293 cells, Fluo-4 calcium flux; Mas-related G-protein coupled receptor member X1 (Homo sapiens), Q96LB2; Fluo-4 calcium fluorescence, agonist mode; active compounds read high; B-score at 10 µM; 310,000 tested, 0.44% active;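 active = calcium response B-score plate-corrected fluorescence ratio at least 3 library SD, with starting fluorescence B-score inside 5 SD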
#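 Material: HEK293 cells stably expressing human MrgX1 receptor | Quantity: 15,000 cells per well | Times: Cells plated overnight, dye loaded 0.5 h 37 °C, 0.5 h room temperature | Measured by: Kinetic Fluo-4 NW fluorescence of intracellular calcium | Control set: Positive and negative controls per plate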
# Hits are given with their value; 0 = inactive.
SMILES,RGS4 block,MrgX1 antag,MrgX1 PAM,RGS4 pot,MrgX1 ag
CCOP(=O)(c1ccccc1)c1nc(-c2ccc(F)cc2)oc1N1CCCCC1 (stereo not given),0,0,0,0,38
COc1ccc(CCNC(=O)C(=O)NCC2CCCN2S(=O)(=O)c2ccc(OC)cc2)cc1 (stereo not given),0,0,0,-7.1,0
CN(C)c1ccc(CNC2CC(C)(C)NC(C)(C)C2)cc1,0,0,0,0,0
Fc1cccc(Nc2nc(N3CCOCC3)nc(N3CCOCC3)n2)c1,0,0,0,0,0
CSC1=N/C(=C\c2ccc(C)cc2)C(=O)S1,0,0,16,0,0
O=C(c1cc(COc2ccc(F)cc2Cl)on1)N1CCN(c2cnccn2)CC1,0,0,0,0,0
Cn1nc(C(=O)NCCOc2ccccc2)c2ccccc2c1=O,0,0,10,0,0
COc1cccc2c1OCC(C(=O)Nc1nccs1)=C2,0,0,0,0,28
COc1cccc(C2CC(=O)C3=C(C2)Nc2ccccc2N(C(=O)CCC(=O)O)C3c2ccc(F)cc2)c1 (stereo not given),0,0,0,0,0
CCN(c1ccccc1)S(=O)(=O)c1ccc(Cl)c(C(=O)OCC(=O)c2[nH]c(C)c(C(C)=O)c2C)c1,0,0,0,-7.2,0
O=C(Nc1c(C(=O)N2CCCCC2)cnn1-c1ccccc1)c1ccccc1F,0,0,0,0,0
COc1ccccc1N1C(=N)S/C(=C\c2ccc(-c3ccccc3C(=O)O)o2)C1=O,0,0,11.3,0,0
O=[N+]([O-])c1ccc(NC(=S)NCc2ccncc2)cc1,0,-4.7,0,0,0
CC(=O)c1ccc(OCCCCCCCOc2ccc(C(C)=O)cc2)cc1,0,0,0,0,0
O=[N+]([O-])c1ccccc1/C=N/N1CCN(c2ccc(Cl)cc2)CC1,0,0,0,0,0
COc1ccccc1-c1nc2c(c(SCC(=O)N3CCCCC3)n1)Cc1c(CO)cnc(C)c1O2,0,0,0,-8.1,0
CCn1c(N)nc2ccccc21,0,0,0,0,0
Cc1ccccc1SCC(=O)Nc1cc(C(F)(F)F)ccc1N1CCOCC1,0,0,11,0,0
Cc1cc(C)cc(N(CCC#N)C(=O)COC(=O)C2CCN(c3ccc(C(F)(F)F)cn3)CC2)c1,0,0,0,-7,0
O=C(/C=C/c1ccco1)Nc1nc(-c2ccccc2)cs1,0,0,0,0,0
Cc1nn(-c2ccccc2)c(C)c1NC(=O)COC(=O)c1ccc(Cl)c(N)c1,0,0,0,-7,0
COc1ccc(CC(=O)NNS(=O)(=O)c2ccccc2)cc1OC,0,-8,0,0,0
C/C(=N\NC(=O)c1nc2ccccn2c1C)c1cc2ccccc2o1,0,0,0,0,0
Cn1c(N)c(C(=O)CN2CCc3ccccc3C2)c(=O)n(C)c1=O,0,0,0,0,0
CCC1CCCCN1CCCCOc1cccc(Cl)c1 (stereo not given),0,0,0,0,0
SMILES,RGS4 block,MrgX1 antag,MrgX1 PAM,RGS4 pot,MrgX1 ag
COc1ccc(C(=O)OC(C)C(=O)Nc2cc(C(F)(F)F)ccc2Cl)c(OC)c1OC (stereo not given),0,0,0,0,0
COc1cccc(NC(=O)C(c2ccccc2)N2CCCCC2)c1 (stereo not given),0,0,0,-7,0
CCCc1cc2c(-c3ccccc3)cc(=O)oc2cc1OCc1ccc(C(=O)O)o1,0,0,0,0,0
CCN1C(=O)[C@@H]2Cc3c([nH]c4ccccc34)C(c3ccc(OC)cc3)N2C1=S (stereo not given in full),0,-4.5,0,0,0
C/C(=N\NC(=O)Cc1csc(N2CCOCC2)n1)c1ccc(Cl)c(Cl)c1,0,0,0,0,0
COc1ccc2noc3c2c1C(=O)c1ccccc1-3,0,0,0,-7.2,0

# Bioassay records deposited in PubChem BioAssay by Johns Hopkins Ion Channel Center.
